Source: publication PMC10267526 (The Journal of Biological Chemistry, 2023)

What was measured:
[1] = system: hTRPML1; details: ref [11], [12], cited from earlier work
[2] = biological target: T1, GCaMP6f-hTRPML1 (Homo sapiens, UniProt Q9GZU1); experiment: GCaMP6f Ca2+ indicator channel activation assay; assay type: cell-based
In short: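 HEK293T cells were transfected with GCaMP6f-hTRPML1 and seeded at 4 × 10^5 cells/100 μl in poly-D-lysine plates. After 24 h the medium was changed to phenol red-free DMEM, with a further 24 h growth. Plates were equilibrated 10 min at RT and 10 min at 25 °C, followed by a 1-min baseline read every 5 s. The 10× compound in Ca2+-free HEPES buffer was injected and reads continued 6 min (ex 480 ± 25, em 549–562 nm; final DMSO 0.5%). Baseline-normalised AUC was scaled to DMSO (0%) and reference agonist (100%), and EC50 was taken from a nonlinear fit. n = 6/concentration, three independent experiments.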

[3] = biological target: T2, hTRPML1-nLuc (Homo sapiens, UniProt Q9GZU1); experiment: In-cell BRET competitive displacement of MRC087; assay type: binding
T2 sequence (Q9GZU1 whole entry): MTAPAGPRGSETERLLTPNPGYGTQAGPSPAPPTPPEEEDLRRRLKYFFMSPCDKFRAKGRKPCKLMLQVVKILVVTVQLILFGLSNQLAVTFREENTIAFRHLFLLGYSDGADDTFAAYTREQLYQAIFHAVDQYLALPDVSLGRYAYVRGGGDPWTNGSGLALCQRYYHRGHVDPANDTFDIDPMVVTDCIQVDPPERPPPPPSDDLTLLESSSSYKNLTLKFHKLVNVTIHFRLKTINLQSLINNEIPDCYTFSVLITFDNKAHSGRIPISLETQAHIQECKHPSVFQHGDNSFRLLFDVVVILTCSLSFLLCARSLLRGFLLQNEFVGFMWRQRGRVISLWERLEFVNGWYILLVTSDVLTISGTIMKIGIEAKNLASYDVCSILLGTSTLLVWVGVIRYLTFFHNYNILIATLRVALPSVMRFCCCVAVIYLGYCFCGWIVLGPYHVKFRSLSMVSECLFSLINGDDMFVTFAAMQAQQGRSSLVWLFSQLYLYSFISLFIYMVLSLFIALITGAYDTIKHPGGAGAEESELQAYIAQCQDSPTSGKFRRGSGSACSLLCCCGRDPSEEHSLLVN
In short: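 hTRPML1-nLuc HEK293T cells (2 × 10^5/100 μl, 48 h post-transfection) in Opti-MEM received tracer at 2.0 μM final and serially diluted test compound (final DMSO 1%). After 2 h incubation, nLuc substrate plus inhibitor was added and emissions read at 460/610 nm. BRET was normalised to probe-only and no-probe wells and fitted for EC50, then converted to KdA by Cheng–Prusoff using tracer Kd. n = 3–4/concentration, three independent experiments.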

[4] = biological target: T2, hTRPML1-nLuc; experiment: In-cell BRET kinetics of competitive binding; details: for koff: read-out: koff of unlabeled compound
In short: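 hTRPML1-nLuc HEK293T cells in Opti-MEM were given nLuc substrate plus inhibitor, shaken 5 min and read for a 1-min baseline. The reader then injected tracer (2.0 μM final) premixed with one of two concentrations of unlabeled compound, or DMSO vehicle; 60 μM reference antagonist defined nonspecific binding. Specific BRET versus time was fitted to the Motulsky–Mahan competitive kinetics model with tracer kon/koff obtained separately. n = 6/concentration, single experiment.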

[5] = biological target: T1, GCaMP6f-hTRPML1; experiment: GCaMP6f Ca2+ indicator channel assay; assay type: cell-based
In short: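 GCaMP6f-hTRPML1-transfected HEK293T cells were preincubated 10 min at RT with test compound. After a 1-min baseline (reads every 5 s), reference agonist was injected at 25 μM final and fluorescence recorded a further 6 min (ex 480 ± 25, em 549–562 nm; 0.5% DMSO). Compounds were diluted in nominally Ca2+-free HEPES-buffered solution. Baseline-normalised AUC was scaled to DMSO and agonist controls, and IC50 was derived by nonlinear fit. n = 6/concentration, two independent experiments.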

T1 sequence (Q9GZU1 whole entry): as above

Row | EC50 [2] [µM] | Kd [3] [µM] | Kd [4] [µM] | residence time [4] [min] | koff [4] [s⁻¹] | kon ([4]; read-out: kon of unlabeled compound) [M⁻¹ s⁻¹] | IC50 [5] [nM] | Structure (SMILES) | EC50 ([1]; read-out: EC50 in previous studies) [µM] | IC50 ([1]; read-out: IC50 in previous studies) [nM]
1 | 13 ± 3.1 | 19.8 ± 1.8 | 37.3 | 1.5 | 0.0108 | – | – | CC1CC(C)(C)N(C(=O)CN2C(=O)c3ccccc3C2=O)c2ccccc21 (stereo not shown) [compound 1, 2-(2-oxo-2-(2,2,4-trimethyl-3,4-dihydroquinolin-1(2H)-yl)ethyl)isoindoline-1,3-dione] | 9.7 | –
2 | – | 2.8 ± 1.2 | 1 | 1.5 | 0.0112 | 10700 | 2800 ± 200 | COc1ccccc1N1CCN(c2ccccc2NS(=O)(=O)c2ccccc2)CC1 [compound 8, N-(2-(4-(2-methoxyphenyl)piperazin-1-yl)phenyl)benzenesulfonamide] | – | 1800
